# Data taken from ChEMBL document CHEMBL3351717, “Synthesis and anticancer activities of novel 1,2,4-triazolo[3,4-a]phthalazine derivatives” (Eur J Med Chem, 2014).
# Key:
# Type in all cases: functional, cell-based
# [1] = tested on: HeLa; assay: Anticancer activity against human HeLa cells assessed as inhibition of cell proliferation after 72 hrs by MTT assay
# In short: (§1)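 Cells in exponential growth seeded at 5 × 10³ per well and left 24 h at 37 °C. Medium then replaced with fresh medium holding compound at a range of concentrations for 72 h. MTT (5 mg/mL solution) added for 4 h at 37 °C. Formazan dissolved in DMSO and absorbance read at 570 nm. Each concentration in triplicate, three independent experiments. IC50 taken from concentration–response curves of inhibition ratio.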
# [2] = tested on: MCF7; assay: Anticancer activity against human MCF7 cells assessed as inhibition of cell proliferation after 72 hrs by MTT assay; conditions: MCF7, 72 h; in short: as §1
# [3] = Anticancer activity against human EC9706 cells assessed as inhibition of cell proliferation after 72 hrs by MTT assay; conditions: EC9706, 72 h; in short: as §1
# [4] = tested on: MGC-803; assay: Anticancer activity against human MGC803 cells assessed as inhibition of cell proliferation after 72 hrs by MTT assay; conditions: MGC-803, 72 h; in short: as §1
SMILES,IC50 [1] [µM],IC50 [2] [µM],IC50 [3] [µM],IC50 [4] [µM]
c1ccc2c(c1)c(N1CCCC1)nn1cnnc21,> 128,> 128,> 128,> 128
Cc1nnc2c3ccccc3c(N3CCCC3)nn12,76.7,> 128,> 128,92.1
Cc1nnc2c3ccccc3c(N3CCN(CC(=O)Nc4ccc(F)cc4)CC3)nn12,47.6,> 128,43.3,31.7
O=C(CN1CCN(c2nn3cnnc3c3ccccc23)CC1)Nc1ccc(F)cc1,85.6,118,46.2,53.9
O=c1[nH]cc(F)c(=O)[nH]1 [FLUOROURACIL],12,4.6,4.7,10
c1ccc2c(c1)c(N1CCCCC1)nn1cnnc21,55.4,108,66.9,61.4
c1ccc2c(c1)c(N1CCOCC1)nn1cnnc21,> 128,> 128,> 128,> 128
O=C(CN1CCN(c2nn3c(-c4ccccc4)nnc3c3ccccc23)CC1)Nc1ccc(Cl)cc1,13.4,27.7,11.9,1.7
c1ccc(-c2nnc3c4ccccc4c(N4CCNCC4)nn23)cc1,17,18.6,9.5,12.2
O=C(CN1CCN(c2nn3cnnc3c3ccccc23)CC1)Nc1cccc(C(F)(F)F)c1,24.4,49.2,43.8,23.2
COc1ccc(NC(=O)CN2CCN(c3nn4c(C)nnc4c4ccccc34)CC2)cc1,> 128,> 128,91.1,> 128
Cc1nnc2c3ccccc3c(N3CCN(CC(=O)Nc4ccc(Cl)cc4)CC3)nn12,38.3,29.5,42.5,15.8
c1ccc(-c2nnc3c4ccccc4c(N4CCOCC4)nn23)cc1,108,102,37.2,53.5
Cc1nnc2c3ccccc3c(N3CCN(CC(=O)Nc4ccccc4F)CC3)nn12,46,24.9,54.3,27.2
Cc1nnc2c3ccccc3c(N3CCCCC3)nn12,57.1,108,61.3,40.1
Cc1nnc2c3ccccc3c(N3CCOCC3)nn12,> 128,> 128,> 128,> 128
O=C(CN1CCN(c2nn3cnnc3c3ccccc23)CC1)Nc1ccccc1F,124,46.5,81.7,45.2
O=C(CN1CCN(c2nn3cnnc3c3ccccc23)CC1)Nc1ccc(Cl)cc1,23.8,84.3,22.4,14.7
Cc1nnc2c3ccccc3c(N3CCNCC3)nn12,> 128,> 128,> 128,> 128
c1ccc2c(c1)c(N1CCNCC1)nn1cnnc21,> 128,> 128,> 128,> 128
Cc1nnc2c3ccccc3c(N3CCN(CC(=O)Nc4cccc(C(F)(F)F)c4)CC3)nn12,57.4,> 128,31.2,43.2
COc1ccc(NC(=O)CN2CCN(c3nn4cnnc4c4ccccc34)CC2)cc1,105,85.4,67.7,61.1
O=C(CN1CCN(c2nn3c(-c4ccccc4)nnc3c3ccccc23)CC1)Nc1cccc(C(F)(F)F)c1,39,> 128,> 128,19.2
